The text below walks through data of paper PMC5912169 (Bioorganic & medicinal chemistry letters, 2018).

In experiment [1] the test system is T. brucei (STIB795). Put plainly: In vivo antitrypanosomal activity, T. b. brucei STIB795-Luc mouse model. The arrangement: species or system mice. The following applies: 4 consecutive days. An outline of the steps: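 Groups of four female NMRI mice were infected ip with 1 × 10⁴ bloodstream-form T. b. brucei STIB795-Luc. Test compound was given ip in water plus 10% DMSO from 3 days post-infection, with an untreated control group. Parasitemia was tracked by live imaging, and moribund mice were euthanized.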

Experiment [2] has as its target human cathepsin L (Homo sapiens, UniProt P07711). The experiment can be described thus: Human cathepsin L inhibition. The format is biochemical. The following applies: from 0.1 μM to 125 μM; 1 hour pre-incubation. An outline of the steps:
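Human liver-derived cathepsin L (0.58 nM) in 400 mM sodium acetate pH 5.5 with 8 mM DTT, 4 mM EDTA and 0.01% Triton X-100. Pre-incubated 1 h with test compound, then Z-Phe-Arg-AMC (20 μM, concentration as added) in sodium acetate buffer. Substrate cleavage was followed as fluorescence rate (RFU/sec) at 25 °C, λex 355/λem 460 nm.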

The target of experiment [3] is T. brucei cathepsin L (rhodesain) (Trypanosoma brucei rhodesiense, UniProt Q95PM0). Put plainly: Rhodesain inhibition assay. Conditions: 1 hour pre-incubation. In kind it is biochemical. An outline of the steps:
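Rhodesain was expressed in Pichia pastoris and used at 0.8 nM final in 50 mM sodium acetate pH 5.5 with 2 mM DTT and 0.01% Triton X-100. It was pre-incubated 1 h with test compound (20 μM final), then Z-Phe-Arg-AMC (10 μM) was added. Cleavage rate (RFU/sec) was read at 25 °C, λex 355/λem 460 nm. E-64 (10 μM) served as positive control.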

Structures are written as SMILES.

human cathepsin L, sequence (P07711 114-333): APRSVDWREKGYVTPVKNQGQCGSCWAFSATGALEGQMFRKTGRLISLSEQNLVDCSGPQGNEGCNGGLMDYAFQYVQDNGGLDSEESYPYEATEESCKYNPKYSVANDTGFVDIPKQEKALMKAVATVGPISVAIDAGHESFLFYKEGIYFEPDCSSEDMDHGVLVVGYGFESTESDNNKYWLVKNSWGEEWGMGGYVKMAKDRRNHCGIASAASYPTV

Turning to `O=C(Cc1ccc(OC/C=C/S(=O)(=O)c2ccccc2)cc1)Nc1cccc2cccnc12` [Compound 9], the “parasites in infected mice 24 hours posttreatment” value in experiment [1] (50 mg/kg/day intraperitoneally) and in experiment [1] (100 mg/kg/day intraperitoneally) was “positive for parasites” throughout.
As to `O=C(N[C@H](/C=C/S(=O)(=O)c1ccccc1)CCc1ccccc1)c1cccc2cccnc12` [Compound 27], the “inhibitory activity against human cathepsin L” value in experiment [2] is “inactive”. In addition, the “inhibition of rhodesain at 20 μM” value in experiment [3] is listed as “completely inactivate”.
